From ChEMBL document CHEMBL4699501, “Dihydrodibenzothiepine: Promising hydrophobic pharmacophore in the influenza cap-dependent endonuclease inhibitor” (Bioorg Med Chem Lett, 2020)
Calls of active or inactive are those of the source. The calls are words filed in the database; no cut-off is given here.

system: not listed separately; experiment: Inhibition of Influenza virus Cap-dependent endonuclease; set-up: species or system Influenza A virus; conditions: not given

Structure (SMILES)	IC50
CC(C)N1CN(C(c2ccccc2)c2ccccc2Cl)n2ccc(=O)c(O)c2C1=O (stereo not given)	210 nM
C[C@@H](N1CN([C@H]2c3ccccc3CSc3c(Cl)cccc32)n2ccc(=O)c(O)c2C1=O)C(F)(F)F	23.2 nM
CC(C)N1CN(C2c3ccccc3CCc3ccccc32)n2ccc(=O)c(O)c2C1=O	60.1 nM
C[C@@H](N1CN([C@H]2c3ccccc3CSc3cccc(Cl)c32)n2ccc(=O)c(O)c2C1=O)C(F)(F)F	76.2 nM
CC(C)N1CN(C(c2ccccc2)c2cccc(Cl)c2)n2ccc(=O)c(O)c2C1=O (stereo not given)	101 nM
C[C@@H](N1CN([C@@H]2c3ccccc3SCc3cccc(F)c32)n2ccc(=O)c(O)c2C1=O)C(F)(F)F	31.8 nM
C[C@@H](N1CN([C@H]2c3ccc(F)cc3CSc3ccccc32)n2ccc(=O)c(O)c2C1=O)C(F)(F)F	12.3 nM
CC(C)N1CN(C(c2ccccc2Cl)c2ccccc2Cl)n2ccc(=O)c(O)c2C1=O	37 nM
Cc1cccc(C(c2ccccc2)N2CN(C(C)C)C(=O)c3c(O)c(=O)ccn32)c1 (stereo not given)	276 nM
O=C1c2c(O)c(=O)ccn2N(C2c3ccccc3CSc3ccccc32)CN1C(CF)CF (stereo not given)	113 nM
C[C@@H](N1CN([C@@H]2c3ccccc3SCc3c2ccc(F)c3F)n2ccc(=O)c(O)c2C1=O)C(F)(F)F	5.57 nM
CC(C)N1CN(C(c2cccc(Cl)c2)c2cccc(Cl)c2)n2ccc(=O)c(O)c2C1=O	230 nM
C[C@@H](N1CN([C@H]2c3ccccc3CSc3cc(Cl)ccc32)n2ccc(=O)c(O)c2C1=O)C(F)(F)F	62.1 nM
CC(C)N1CN(C(c2cccc(C(F)(F)F)c2)c2cccc(C(F)(F)F)c2)n2ccc(=O)c(O)c2C1=O	456 nM
O=C1c2c(O)c(=O)ccn2N(C2c3ccccc3CSc3ccccc32)CN1C1CC1 (stereo not given)	35 nM
COCC(C)N1CN(C2c3ccccc3CSc3ccccc32)n2ccc(=O)c(O)c2C1=O (stereo not given)	57.9 nM
COc1cccc(C(c2cccc(OC)c2)N2CN(C(C)C)C(=O)c3c(O)c(=O)ccn32)c1	1310 nM
C[C@@H](N1CN([C@H]2c3ccccc3CSc3cccc(F)c32)n2ccc(=O)c(O)c2C1=O)C(F)(F)F	37.1 nM
C[C@@H](N1CN([C@H]2c3ccccc3CSc3ccc(Cl)cc32)n2ccc(=O)c(O)c2C1=O)C(F)(F)F	24.9 nM
CC(C)N1CN(C(c2ccccc2)c2ccccc2)n2ccc(=O)c(O)c2C1=O	286 nM

system: Influenza A virus; experiment: Antiviral activity against Influenza A virus (A/WSN/1933(H1N1)) infected in […] MDBK cells assessed as cell protection incubated for 72 hrs; type: functional, organism-based; conditions: not given
Summary of the method: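 Madin-Darby bovine kidney cells were infected with A/WSN/33 at 50 TCID50/well and incubated with compound at 37 °C in a CO2 incubator for 72 hr.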

Structure (SMILES)	EC50
CC(C)N1CN(C(c2ccccc2)c2ccccc2Cl)n2ccc(=O)c(O)c2C1=O (stereo not given)	77.8 nM
C[C@@H](N1CN([C@H]2c3ccccc3CSc3c(Cl)cccc32)n2ccc(=O)c(O)c2C1=O)C(F)(F)F	13.5 nM
CC(C)N1CN(C2c3ccccc3CCc3ccccc32)n2ccc(=O)c(O)c2C1=O	20.1 nM
C[C@@H](N1CN([C@H]2c3ccccc3CSc3cccc(Cl)c32)n2ccc(=O)c(O)c2C1=O)C(F)(F)F	18.8 nM
CC(C)N1CN(C(c2ccccc2)c2cccc(Cl)c2)n2ccc(=O)c(O)c2C1=O (stereo not given)	75.9 nM
C[C@@H](N1CN([C@@H]2c3ccccc3SCc3cccc(F)c32)n2ccc(=O)c(O)c2C1=O)C(F)(F)F	3.75 nM
C[C@@H](N1CN([C@H]2c3ccc(F)cc3CSc3ccccc32)n2ccc(=O)c(O)c2C1=O)C(F)(F)F	3.54 nM
CC(C)N1CN(C(c2ccccc2Cl)c2ccccc2Cl)n2ccc(=O)c(O)c2C1=O	48.2 nM
Cc1cccc(C(c2ccccc2)N2CN(C(C)C)C(=O)c3c(O)c(=O)ccn32)c1 (stereo not given)	219 nM
O=C1c2c(O)c(=O)ccn2N(C2c3ccccc3CSc3ccccc32)CN1C(CF)CF (stereo not given)	27.5 nM
C[C@@H](N1CN([C@@H]2c3ccccc3SCc3c2ccc(F)c3F)n2ccc(=O)c(O)c2C1=O)C(F)(F)F	4.28 nM
CC(C)N1CN(C(c2cccc(Cl)c2)c2cccc(Cl)c2)n2ccc(=O)c(O)c2C1=O	65.8 nM
C[C@@H](N1CN([C@H]2c3ccccc3CSc3cc(Cl)ccc32)n2ccc(=O)c(O)c2C1=O)C(F)(F)F	21.2 nM
CC(C)N1CN(C(c2cccc(C(F)(F)F)c2)c2cccc(C(F)(F)F)c2)n2ccc(=O)c(O)c2C1=O	386 nM
O=C1c2c(O)c(=O)ccn2N(C2c3ccccc3CSc3ccccc32)CN1C1CC1 (stereo not given)	13.7 nM
COCC(C)N1CN(C2c3ccccc3CSc3ccccc32)n2ccc(=O)c(O)c2C1=O (stereo not given)	20.7 nM
COc1cccc(C(c2cccc(OC)c2)N2CN(C(C)C)C(=O)c3c(O)c(=O)ccn32)c1	589 nM
C[C@@H](N1CN([C@H]2c3ccccc3CSc3cccc(F)c32)n2ccc(=O)c(O)c2C1=O)C(F)(F)F	15.1 nM
C[C@@H](N1CN([C@H]2c3ccccc3CSc3ccc(Cl)cc32)n2ccc(=O)c(O)c2C1=O)C(F)(F)F	70.8 nM
CC(C)N1CN(C(c2ccccc2)c2ccccc2)n2ccc(=O)c(O)c2C1=O	81.6 nM

system: not listed separately; experiment: Metabolic stability in rat liver microsomes assessed as compound remaining at 2 uM incubated for 30 mins; type: ADME, Microsome; conditions: read-out: Stabilty
Summary of the method: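 Compound at 2 μM was incubated with rat liver microsomes at 37 °C for 30 min. The read-out is % of compound remaining.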

Structure (SMILES)	remaining at 0.5 h, 2 µM
C[C@@H](N1CN([C@H]2c3ccccc3CSc3c(Cl)cccc32)n2ccc(=O)c(O)c2C1=O)C(F)(F)F	92.3%
C[C@@H](N1CN([C@H]2c3ccccc3CSc3cccc(Cl)c32)n2ccc(=O)c(O)c2C1=O)C(F)(F)F	85.4%
C[C@@H](N1CN([C@@H]2c3ccccc3SCc3cccc(F)c32)n2ccc(=O)c(O)c2C1=O)C(F)(F)F	102%
C[C@@H](N1CN([C@H]2c3ccc(F)cc3CSc3ccccc32)n2ccc(=O)c(O)c2C1=O)C(F)(F)F	95.3%
O=C1c2c(O)c(=O)ccn2N(C2c3ccccc3CSc3ccccc32)CN1C(CF)CF (stereo not given)	84.9%
C[C@@H](N1CN([C@@H]2c3ccccc3SCc3c2ccc(F)c3F)n2ccc(=O)c(O)c2C1=O)C(F)(F)F	81.1%
C[C@@H](N1CN([C@H]2c3ccccc3CSc3cc(Cl)ccc32)n2ccc(=O)c(O)c2C1=O)C(F)(F)F	101%
O=C1c2c(O)c(=O)ccn2N(C2c3ccccc3CSc3ccccc32)CN1C1CC1 (stereo not given)	73.7%
COCC(C)N1CN(C2c3ccccc3CSc3ccccc32)n2ccc(=O)c(O)c2C1=O (stereo not given)	58.6%
C[C@@H](N1CN([C@H]2c3ccccc3CSc3cccc(F)c32)n2ccc(=O)c(O)c2C1=O)C(F)(F)F	97.4%

system: not listed separately; experiment: Clearance in iv dosed rat by LC/MS/MS analysis; type: ADME, organism-based; conditions: in vivo
Summary of the method: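 Rats received a single intravenous dose, and plasma levels were quantified by LC/MS/MS to derive clearance. Values are the mean of duplicate experiments.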

Structure (SMILES)	clearance
C[C@@H](N1CN([C@H]2c3ccccc3CSc3c(Cl)cccc32)n2ccc(=O)c(O)c2C1=O)C(F)(F)F	6.78 mL/min/kg
C[C@@H](N1CN([C@H]2c3ccccc3CSc3cccc(Cl)c32)n2ccc(=O)c(O)c2C1=O)C(F)(F)F	10.2 mL/min/kg
C[C@@H](N1CN([C@@H]2c3ccccc3SCc3cccc(F)c32)n2ccc(=O)c(O)c2C1=O)C(F)(F)F	18 mL/min/kg
C[C@@H](N1CN([C@H]2c3ccc(F)cc3CSc3ccccc32)n2ccc(=O)c(O)c2C1=O)C(F)(F)F	11.6 mL/min/kg
O=C1c2c(O)c(=O)ccn2N(C2c3ccccc3CSc3ccccc32)CN1C(CF)CF (stereo not given)	33.5 mL/min/kg
C[C@@H](N1CN([C@@H]2c3ccccc3SCc3c2ccc(F)c3F)n2ccc(=O)c(O)c2C1=O)C(F)(F)F	11 mL/min/kg
C[C@@H](N1CN([C@H]2c3ccccc3CSc3cc(Cl)ccc32)n2ccc(=O)c(O)c2C1=O)C(F)(F)F	12.2 mL/min/kg
O=C1c2c(O)c(=O)ccn2N(C2c3ccccc3CSc3ccccc32)CN1C1CC1 (stereo not given)	46 mL/min/kg
COCC(C)N1CN(C2c3ccccc3CSc3ccccc32)n2ccc(=O)c(O)c2C1=O (stereo not given)	49.1 mL/min/kg
C[C@@H](N1CN([C@H]2c3ccccc3CSc3cccc(F)c32)n2ccc(=O)c(O)c2C1=O)C(F)(F)F	9.09 mL/min/kg

system: not listed separately; experiment: Fraction unbound in rat serum; type: ADME, cell-free; conditions: not given
Summary of the method: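 Free fraction was measured in the presence of rat serum. Values are the mean of duplicate experiments.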

Structure (SMILES)	fraction unbound
C[C@@H](N1CN([C@H]2c3ccccc3CSc3c(Cl)cccc32)n2ccc(=O)c(O)c2C1=O)C(F)(F)F	0.00329
C[C@@H](N1CN([C@H]2c3ccccc3CSc3cccc(Cl)c32)n2ccc(=O)c(O)c2C1=O)C(F)(F)F	0.00589
C[C@@H](N1CN([C@@H]2c3ccccc3SCc3cccc(F)c32)n2ccc(=O)c(O)c2C1=O)C(F)(F)F	0.012
C[C@@H](N1CN([C@H]2c3ccc(F)cc3CSc3ccccc32)n2ccc(=O)c(O)c2C1=O)C(F)(F)F	0.00383
C[C@@H](N1CN([C@@H]2c3ccccc3SCc3c2ccc(F)c3F)n2ccc(=O)c(O)c2C1=O)C(F)(F)F	0.00411
C[C@@H](N1CN([C@H]2c3ccccc3CSc3cc(Cl)ccc32)n2ccc(=O)c(O)c2C1=O)C(F)(F)F	0.00303
O=C1c2c(O)c(=O)ccn2N(C2c3ccccc3CSc3ccccc32)CN1C1CC1 (stereo not given)	0.0783
COCC(C)N1CN(C2c3ccccc3CSc3ccccc32)n2ccc(=O)c(O)c2C1=O (stereo not given)	0.106
C[C@@H](N1CN([C@H]2c3ccccc3CSc3cccc(F)c32)n2ccc(=O)c(O)c2C1=O)C(F)(F)F	0.0119

system: Influenza A virus; experiment: Antiviral activity against Influenza A virus (A/WSN/1933(H1N1)) infected in mouse assessed as reduction in viral titer in lung by measuring reduction in virus infectivity in MDCK cells at 0.4 to 10 mg/kg, po administered after 5 days of infection and measured after 24 hrs; type: functional, organism-based; conditions: dose mg/kg 0.4-10, time […]
Summary of the method: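 Mice were inoculated with A/WSN/33 at 100 TCID50/mouse. Oral dosing was twice daily (BID), starting 5 days after infection. Lung virus titer (log TCID50/mL) was determined on MDCK cells 24 h after the first dose.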

Structure (SMILES)	Activity
C[C@@H](N1CN([C@@H]2c3ccccc3SCc3c2ccc(F)c3F)n2ccc(=O)c(O)c2C1=O)C(F)(F)F	Active
